# Paper PMC7024744 (Journal of Pesticide Science, 2020)
# Legend:
# [1] = tested on: B. cinerea; assay: fungicidal activity in vitro, mycelium growth rate method; format: cell-based; conditions: Botrytis cinerea, read-out: Antifungal activity in vitro, inhibition, B. cinerea
# How it was run: (§1)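 Mycelium growth rate method. Test compounds were dissolved in acetone as a 100 mg/L stock and tested at 50 mg/L. Boscalid served as positive control and acetone as negative control. Plates were incubated at 25°C. Inhibition (%) was calculated from the average mycelial diameter (mm) with compound versus the negative-control diameter.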
# [2] = tested on: V. mali; assay: as above; format: cell-based; conditions: Cytospora mali, read-out: Antifungal activity in vitro, inhibition, V. mali
# How it was run: as §1
# [3] = target: porcine SDH (Sus scrofa, UniProt A5GZW8+D0VWV4+Q007T0+Q0QF01); assay: SDH enzymatic inhibition assay; format: biochemical, swine
# How it was run: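 Porcine SDH quantified by double-antibody sandwich ELISA. Plates were coated with purified porcine SDH antibody, then monoclonal antibody and HRP-labelled SDH antibody were added. After washing, TMB substrate was added, followed by acid. OD was read at 450 nm. SDH activity concentration was taken from a standard curve of standard-substance concentration against OD and corrected for sample dilution.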
# Chain of porcine SDH (Q0QF01 43-664): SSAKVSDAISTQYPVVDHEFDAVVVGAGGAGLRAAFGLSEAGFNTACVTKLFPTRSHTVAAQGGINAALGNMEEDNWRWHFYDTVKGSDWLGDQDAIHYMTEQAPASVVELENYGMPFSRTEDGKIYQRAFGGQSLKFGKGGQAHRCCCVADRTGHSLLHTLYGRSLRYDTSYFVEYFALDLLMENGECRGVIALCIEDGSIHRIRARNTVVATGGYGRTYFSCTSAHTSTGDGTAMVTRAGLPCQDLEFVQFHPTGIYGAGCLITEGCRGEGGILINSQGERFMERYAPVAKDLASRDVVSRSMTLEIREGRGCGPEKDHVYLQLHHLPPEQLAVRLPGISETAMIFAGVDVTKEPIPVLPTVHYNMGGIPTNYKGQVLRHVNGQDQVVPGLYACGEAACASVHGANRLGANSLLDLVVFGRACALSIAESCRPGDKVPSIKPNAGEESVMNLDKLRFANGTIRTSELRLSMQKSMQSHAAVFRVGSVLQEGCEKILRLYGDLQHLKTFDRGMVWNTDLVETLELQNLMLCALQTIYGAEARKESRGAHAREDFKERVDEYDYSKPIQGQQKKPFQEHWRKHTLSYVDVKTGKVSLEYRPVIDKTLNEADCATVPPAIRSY
# Chain of porcine SDH (Q007T0 29-280): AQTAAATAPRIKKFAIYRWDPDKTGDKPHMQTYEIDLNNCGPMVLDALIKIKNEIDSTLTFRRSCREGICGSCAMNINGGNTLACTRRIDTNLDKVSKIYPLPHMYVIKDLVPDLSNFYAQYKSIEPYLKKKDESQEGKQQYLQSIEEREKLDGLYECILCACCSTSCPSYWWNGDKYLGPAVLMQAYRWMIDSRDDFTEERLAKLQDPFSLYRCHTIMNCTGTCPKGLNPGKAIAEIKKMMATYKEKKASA
# Chain of porcine SDH (D0VWV4 30-169): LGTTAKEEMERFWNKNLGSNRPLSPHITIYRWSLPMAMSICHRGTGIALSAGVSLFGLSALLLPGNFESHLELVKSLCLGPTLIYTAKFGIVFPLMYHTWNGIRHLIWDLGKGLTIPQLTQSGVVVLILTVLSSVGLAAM
# Chain of porcine SDH (A5GZW8 37-159): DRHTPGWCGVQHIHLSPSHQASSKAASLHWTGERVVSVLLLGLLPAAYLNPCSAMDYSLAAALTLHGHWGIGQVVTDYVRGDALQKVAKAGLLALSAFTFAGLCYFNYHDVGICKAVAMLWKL
smiles,measurement,setting,value
O=C(Nc1ccccc1-c1ccc(Cl)cc1)c1cccnc1Cl [Boscalid],inhibition at 50 µg/mL,[1],100%
same,inhibition at 50 µg/mL,[2],100%
same,IC50,[3],1670 nM
same,inhibition at 0.5 µM,"[3]; read-out: SDH enzymatic inhibition, Inhibition (%) 0.5 µM",21.6%
same,inhibition at 1 µM,"[3]; read-out: SDH enzymatic inhibition, Inhibition (%) 1 µM",43.3%
same,inhibition at 2 µM,"[3]; read-out: SDH enzymatic inhibition, Inhibition (%) 2 µM",53.6%
same,inhibition at 8 µM,"[3]; read-out: SDH enzymatic inhibition, Inhibition (%) 8 µM",81%
